# Source: PubChem
# Kir21 inh: inhibitors of mouse Kir2.1 inward-rectifier potassium channel | P35561 | HEK293-Kir2.1, FluxOR thallium flux fluorescence; hits give low values | B-score at 10 µM | 310,000 compounds, 0.85% hits | AID 1672;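 active = fluorescence ratio B-score at or below minus 3 SD of library scores, with starting-brightness B-score within 2 SD, cut at about -4.2 in these data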;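 note: channel flux triggered by added potassium and thallium sulfate stimulus; B-score of peak minus minimum fluorescence over baseline after thallium stimulus; more negative B-score means stronger Kir2.1 block with less thallium influx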
# KCNQ1 block: blocks the human KCNQ1 potassium channel | CHO-K1 KCNQ1, FluxOR thallium flux fluorescence; hits give high values | B-score at 10 µM | 310,000 compounds, 1.3% hits | AID 2642;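 active = compounds whose thallium flux B-score, printed positive for inhibition, exceeds three library SD while starting fluorescence stays within three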;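 note: channel opened by potassium depolarization with thallium stimulus after 20 min compound exposure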
# Target sequence (P51787 whole entry, looked up): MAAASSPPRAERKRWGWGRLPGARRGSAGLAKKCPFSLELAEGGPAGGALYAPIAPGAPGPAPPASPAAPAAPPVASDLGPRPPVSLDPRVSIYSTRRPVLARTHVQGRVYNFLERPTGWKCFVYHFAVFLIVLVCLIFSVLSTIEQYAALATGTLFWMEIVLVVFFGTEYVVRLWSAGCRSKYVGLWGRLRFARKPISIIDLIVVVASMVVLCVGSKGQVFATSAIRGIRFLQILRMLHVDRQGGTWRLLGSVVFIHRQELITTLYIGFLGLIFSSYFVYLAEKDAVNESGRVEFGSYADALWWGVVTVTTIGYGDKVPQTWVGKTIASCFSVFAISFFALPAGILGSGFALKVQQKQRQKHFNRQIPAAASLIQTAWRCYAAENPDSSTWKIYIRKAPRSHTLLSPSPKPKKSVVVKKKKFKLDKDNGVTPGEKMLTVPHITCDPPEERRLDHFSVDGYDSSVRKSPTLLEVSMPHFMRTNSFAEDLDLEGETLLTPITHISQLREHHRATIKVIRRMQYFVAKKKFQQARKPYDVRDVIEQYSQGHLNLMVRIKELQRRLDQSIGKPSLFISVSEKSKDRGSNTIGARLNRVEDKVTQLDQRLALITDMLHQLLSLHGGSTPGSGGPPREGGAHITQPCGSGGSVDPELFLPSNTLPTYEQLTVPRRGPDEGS
# KCNK9 block: blocks the human KCNK9 two-pore domain potassium channel; Q9NPC2; HEK293 KCNK9, FluxOR thallium flux fluorescence; hits give low values; B-score at 10 µM; 310,000 compounds, 1.2% hits; AID 488922;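 active = ratio B-score over 3 SD below the library mean, with starting fluorescence within 5 SD of its mean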;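 note: negative B-score means less thallium flux so channel inhibition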
# KCNQ1 pot: human KCNQ1 channel potentiation or activation; P51787; CHO-K1 KCNQ1, thallium flux FluxOR fluorescence; hits give high values; B-score at 10 µM; 310,000 compounds, 0.35% hits;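 active = fluorescence ratio B-score, a plate-corrected score, at least three library SD, with initial intensity B-score within 5 SD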
#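 assay system = CHO-K1 cells stably expressing KCNQ1 | medium = assay buffer, equal DMSO in all wells | timing = 37 °C overnight plating, 90-min dark dye load, 20-min compound pretreatment | measured by = kinetic FluxOR thallium fluorescence, 10-s 1-Hz baseline, 110-s post-stimulus read | measure = fluorescence change relative to baseline, converted to B score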
# KCNK3 inh: human KCNK3 channel inhibition, primary screen | O14649 | CHO-KCNK3 thallium flux, FluxOR fluorescence; hits give low values | B-score at 10 µM | 340,000 compounds, 0.84% hits | AID 602410;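 active = B-score under library mean minus 4 SD, starting fluorescence ratio at most library mean plus 5 SD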;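 note: more negative B-score means stronger inhibition of thallium flux through KCNK3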
# hERG protect: compounds protecting human hERG from proarrhythmic drug block; Q12809; CHO-hERG, FluxOR thallium flux, dofetilide IC70 present; activation (rescue from dofetilide block), less the hit threshold, % at 10 µM; 310,000 compounds, 0.51% hits; AID 1511;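 active = activation above the mean of controls blocked by dofetilide plus 5 SD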;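 note: thallium influx through hERG after potassium depolarization seen as dye fluorescence rise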
# * hit, by the source's call; i = inactive; . = no result shown. A selection: hits, their analogues and other compounds. The true share with any hit is near 3.8%.
SMILES,Kir21 inh,KCNQ1 block,KCNK9 block,KCNQ1 pot,KCNK3 inh,hERG protect
CCN(C(=O)c1ccc2c(c1)OCO2)C1CCS(=O)(=O)C1 (configuration not stated),1.3,i,i,i,i,-8.4
O=C(NCC1CCCO1)C(c1ccc(F)cc1)N(C(=O)Cn1nnc(-c2ccc(F)cc2)n1)c1cccc(O)c1 (configuration not stated),0.67,i,i,i,i,-8.9
O=C1C2C3C=CC(CC3)C2C(=O)N1c1ccccc1[N+](=O)[O-] (configuration not stated),0.31,i,i,i,i,-3.6
CC(C)CCNC(=O)C1CCCCN1S(=O)(=O)c1ccc(F)cc1 (configuration not stated),-0.06,i,i,i,i,5.0*
COc1nc(-c2ccccc2)cc(C(F)(F)F)n1,0.74,i,i,i,i,4.7*
Cc1nc2ccc(OC(=O)c3ccccc3)cc2s1,-4.79*,i,i,i,i,-16.3
CC(C)N1C(=O)/C(=C/c2nc3ccccc3c(=O)n2-c2ccccc2)c2ccccc21,-0.51,6*,i,i,i,-19.5
Cc1ccccc1NC(=S)NNC(=O)c1csc2c1CCC(C)C2 (configuration not stated),2.25,i,i,10*,i,-7.8
O=C(CSc1ccncc1)Nc1ccc2ccccc2c1,0.81,i,i,i,i,-9.2
Cc1ccc(S(=O)(=O)NCCC(=O)N2CCC(Cc3ccccc3)CC2)cc1,0.56,i,i,i,i,-10.6
COc1ccc(C2CC(=O)Oc3c(C(CCN4CCCC(C)C4)c4ccc(N(C)C)cc4)c(OC)cc(OC)c32)cc1 (configuration not stated),0.53,7*,i,i,i,-9.9
Cc1ccccc1-n1ncc(C(C)NC(=O)c2ccco2)c1C (configuration not stated),-0.24,i,i,i,i,-5.3
COc1ccc(C(=O)CC(=O)C(=O)Nc2ccc(Cl)cc2)cc1,-0.34,i,i,i,i,12.9*
COc1ccc(C(CNC(=O)Cc2ccccc2F)N2CCCCC2)cc1 (configuration not stated),-1.81,i,i,i,i,6.3*
CC(C)NC(=O)c1ccc(CSCc2ccccc2Cl)o1,-1.48,i,i,i,i,-3.7
COc1ccc(OCCCN2CCc3ccccc3C2)cc1,0.16,i,i,i,i,-3.6
CS(=O)(=O)c1ccc(Cl)c(C(=O)OCC(=O)NC2CCCCCCC2)c1,.,.,.,.,i,.
Cc1c(NS(=O)(=O)c2cccc(C(=O)OCC(=O)c3ccc(Cl)cc3)c2)c(=O)n(-c2ccccc2)n1C,.,.,.,.,i,.
COc1ccc(N(CC(=O)NCc2ccccc2)S(=O)(=O)c2c(C)n[nH]c2C)cc1,0.03,i,i,i,i,-10.1
N#Cc1ccccc1OCC(=O)OCC(=O)c1ccc2c(c1)NC(=O)CO2,0.07,i,i,i,i,5.4*
COc1ccc(C(=O)CC(=O)C(=O)Nc2ccccc2Cl)cc1,0.21,i,i,i,i,12.5*
CC(Nc1c[nH]c(=O)[nH]c1=O)c1ccccc1 (configuration not stated),2.1,i,i,i,i,-4.6
Cc1ccc(C(=O)Nc2ncc([N+](=O)[O-])s2)cc1,0.97,6*,i,i,i,-1.9
CC(C)(C)NC(=O)COc1ccc(-c2ccccc2)cc1,0.23,i,-7.7*,i,i,-18.1
O=S(=O)(c1cccc2cccnc12)N1CCOCC1,0.53,i,i,i,i,-5.3
SMILES,Kir21 inh,KCNQ1 block,KCNK9 block,KCNQ1 pot,KCNK3 inh,hERG protect
CCOc1ccc(C(=O)C(CCC(CN(C)C)C(=O)c2ccc(OCC)cc2)CN(C)C)cc1 (configuration not stated),-0.67,i,i,8*,i,-13.6
COc1ccc(CCNC(=O)CN2C(=O)NC(Cc3c[nH]c4ccccc34)C2=O)cc1 (configuration not stated),-0.24,i,i,i,i,-2.1
S=C(NCCNCc1ccccc1)NC1CCCCC1,2.14,i,-7.14*,i,.,-14.7
Cn1c(SCc2c(Cl)cccc2Cl)nc(C(F)(F)F)cc1=O,0.11,i,-6.67*,i,i,-5.0
Cc1nn(-c2ccccc2)c2ncc(C(=O)c3cc(Cl)ccc3O)cc12,-0.69,i,i,i,i,-6.7
COc1ccccc1C(=O)NC(C)c1ccc(-n2ccnc2)cc1 (configuration not stated),-0.39,i,i,i,i,-9.8
CCCCNCc1cc(Br)c(OCc2cccs2)c(OC)c1,-11.5*,i,i,i,i,-12.0
Cc1cc2c(ncn2C)c(NS(=O)(=O)c2ccc(Cl)cc2)c1C,-1.85,i,i,i,i,-5.9
COc1ccc(C2CCCN2CC(O)COc2ccccc2C(C)C)cc1 (configuration not stated),-10.7*,i,i,i,i,-15.7
COc1ccc(C)cc1NC(=O)C(=O)NNC(=O)c1ccco1,1.05,i,i,29*,i,34.1*
COc1ccc(C(c2c(NC(=O)c3ccco3)sc(C)c2C)N2CCOCC2)cc1OC (configuration not stated),.,.,.,.,-9.71*,.
O=C1c2ccc([N+](=O)[O-])cc2C(=O)N1c1ccc(Cl)cn1,-2.19,i,i,i,i,-11.0
CN=C(C)c1c(O)c2ccccc2oc1=O,-0.09,i,i,i,i,4.9*
COC(=O)c1cccnc1-n1c(=O)c2cccnc2n(Cc2cccc(OC)c2)c1=O,-1.18,i,i,i,i,-10.2
Cc1ccc(C)c(N2CCN(C(=O)c3cc4sccc4n3C)CC2)c1,-0.09,i,i,i,i,-14.9
Cn1c(=S)c2[nH]c(SCCN3CCCC3)nc2n(C)c1=O,1.03,i,-6.89*,i,i,-2.9
O=C(Nc1cccc(-c2cnc3ccccc3n2)c1)C1CC(=O)N(c2ccccc2)C1 (configuration not stated),2.02,i,i,i,i,-2.9
COc1ccc2cc(-c3ccon3)ccc2c1,-0.41,i,i,i,i,0.7
